The nature of experiment [1]: S. cerevisiae growth inhibition in permissive medium (OD615), pilot counter-assay for S. cerevisiae lifespan shortening project, permissive growth control (AID 705). As to conditions: OD615, 24 h, at 10 µM, active compounds read high. The essentials: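 System: S. cerevisiae with engineered DeaD lifespan system / Measured by: absorbance (optical density) at 615 nm / Read-out: reduction in yeast growth (OD615) / Times: 4 h cell pre-growth, 24 h exposure at 30 °C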

Experiment [2] can be described thus: S. cerevisiae growth inhibition in restrictive medium, OD615, pilot screen, restrictive growth control, yeast lifespan reduction project (AID 706;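 active means growth inhibition above a set limit, 3 SD over mean compound inhibition, in both replicates, cut at about 43% in these data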;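 further: modified DeaD lifespan yeast strain shifted to restrictive glucose medium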). As to conditions: OD615, 48 h, at 10 µM, active compounds read high. The essentials: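 System: Engineered S. cerevisiae DeaD strain | Buffer or medium: Glucose-based CSMM-D restrictive medium | Schedule: 4 h pre-incubation, 48 h exposure at 30 °C | Technique: Optical density at 615 nm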

Experiment [3] in a line: doxorubicin toxicity protection in MRP-1 cells – H69AR cells, CellTiter-Glo, duplicate, MRP-1 activator project, pilot screen (AID 807;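 active means viability increase at or above a cutoff of the median across tested compounds plus 3 SD, cut at about 8.5% in these data, passing the limit was not always enough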;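 further: compound pretreatment 18-22 h then 72 h combined with doxorubicin; 0% = doxorubicin alone and 100% = vehicle without doxorubicin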). As to conditions: H69AR viability with doxorubicin, CellTiter-Glo luminescence; at 10 µM; active compounds read high. For orientation: Cellular ATP, detected with luciferase, serves as a proxy for viable cell number.
Experiment [4] can be described thus: viability of HCT116 without oncogenic beta-catenin – human colon tumor cells, pilot screen (AID 823;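 active means cell viability at or below a set limit in both duplicate runs, the limit being the all-compound median minus 4 SD, cut at about 23% in these data, passing the limit was not always enough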;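 further: 0% = wells killed by 20 µM Hyamine and 100% = untreated DMSO cell wells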). As to conditions: HCT116 beta-catenin knockout viability, CellTiter-Glo, 60 h; at 10 µM; active compounds read low.
Experiment [5] is described as follows: viability of PTEN-null HCT116 cells – cell-based, HCT116 clonal line, CellTiter-Glo, pilot screen (AID 824;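 active means viability at or below 27.92% in each of two runs, the all-compound median minus 4 SD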;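 further: 0% = 20 µM Hyamine control and 100% = vehicle cell control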). As to conditions: HCT116 PTEN-deleted viability, 60 h, at 10 µM, active compounds read low.
The nature of experiment [6]: RAM pathway blockade in budding yeast – dse1pr::URA3 reporter, 5-FOA selection, pilot screen (AID 869;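 active means inhibition over a set limit, the all-compound mean plus 3 SD, in both replicate runs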;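 further: 0% = DMSO wells with no growth and 100% = 10 µM 1-NA-PP1 with full growth; RAM network block rescues cells from 5-FOA so hits raise OD615 growth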). As to conditions: S. cerevisiae dse1pr::URA3 5-FOA growth, OD615, 2 d; at 10 µM; active compounds read high; strain carries analog-sensitive mutant Cbk1 kinase.
Experiment [7] can be described thus: RAM signaling pathway blockade in yeast – S. cerevisiae, Pdr1DBD-CYC8 efflux-inhibited sensitized strain, primary screen (AID 1298;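 active means RAM network inhibition above 8.4% in each of two replicates, 3 SD over the compound average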;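 further: 0% = DMSO untreated cells without growth and 100% = 10 µM 1-NA-PP1 full growth; higher means more yeast growth rescued from 5-FOA killing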). As to conditions: S. cerevisiae cbk1-as DSE1-URA3 strain, 5-FOA growth OD615, 2 d; at 50 µM; active compounds read high.

Values without a mark were called inactive. Records with an inconclusive call do not appear. Active and inactive are the calls of the source.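 How the source made its calls, unless noted: active means growth inhibition above 25% in both replicates, a cutoff set 3 SD above the mean; inconclusive means above 25% in only one replicate; inactive means the rest.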

The term viability denotes a read-out of living cells in per cent, often relative to untreated cells. One may read the inhibition as the change of the read-out against control, counted positive when it falls.

Take `Cc1cc(C2N=C(N)Nc3nc4ccccc4n32)c(C)n1-c1ccccc1Cl` (stereo unspecified): the growth inhibition in experiment [1] was -0.255%; in experiment [2], -33.7%. Moreover, the viability increase in experiment [3] was -4.14%. Moreover, the viability in experiment [4] is 9.19% (active); in experiment [5], 16.7% (active). In experiment [6], the inhibition was 2.92%. Besides, in experiment [7], the RAM network inhibition was 3.79%.

Turning to `CCN(CC)CCCNC(=O)Cn1ncc2c(=O)oc3ccc(C)cc3c21`, the growth inhibition in experiment [1] was -23.9%; in experiment [2] it was -25.6%. Also, the viability increase in experiment [3] is -1.87%. Further, the viability in experiment [4] is 101%; in experiment [5], 92.3%. Also, the inhibition in experiment [6] is 2.04%. Further, in experiment [7], the RAM network inhibition is 5.92%.

As to `COc1ccc(C(=O)Nc2cccc(C(C)=O)c2)cc1S(=O)(=O)N1CCOCC1`, the results for the growth inhibition in experiment [1] and in experiment [2] were -23.9% and -18.5%, respectively. Also, in experiment [3], the viability increase was -1.76%. Also, the values for the viability in experiment [4] and in experiment [5] were 92% and 96%, respectively. Besides, in experiment [6], the inhibition is 2.08%. Besides, in experiment [7], the RAM network inhibition is 2.08%.

For `COc1ccc(Nc2ncnc3c2oc2ccccc23)cc1`, the growth inhibition in experiment [1] is -9.29%; in experiment [2], 16.5%. For the same compound, the viability increase in experiment [3] is -2.52%. Further, the viability in experiment [4] is 92.5%; in experiment [5], 92%. The inhibition in experiment [6] is -0.035%. Also, the RAM network inhibition in experiment [7] was 4.44%.

Turning to `CC1CCN(S(=O)(=O)c2ccc3c(c2)oc(=O)n3CC(=O)N2c3ccccc3CC2C)CC1` (stereo unspecified), the results for the growth inhibition in experiment [1] and in experiment [2] were -4.77% and -7.59%, respectively. Also, in experiment [3], the viability increase is -4.28%. Further, the viability is 68.5% in experiment [4] and 52.9% in experiment [5]. The inhibition in experiment [6] is 2.85%. In addition, the RAM network inhibition in experiment [7] was 7.34%.

On to `O=C(Cn1cnc2c(nnn2-c2ccccc2)c1=O)N1CCOCC1`, for which the growth inhibition in experiment [1] was -5.42%; in experiment [2], -7.92%. For the same compound, in experiment [3], the viability increase was 0.78%. Besides, the viability in experiment [4] and in experiment [5] was 104% throughout. In addition, the inhibition in experiment [6] is -0.26%. In experiment [7], the RAM network inhibition is 0.26%.

`Cc1ccc(S(=O)(=O)N(C)CCCC(=O)Nc2ccncc2)cc1`: the growth inhibition in experiment [1] is -2.16%; in experiment [2] it was -6.8%. In addition, the viability increase in experiment [3] was -0.64%. In addition, the viability in experiment [4] was 79.4%; in experiment [5], 79%. Also, the inhibition in experiment [6] was 0.13%. The RAM network inhibition in experiment [7] was 1.94%.

On to `Cn1c(Cn2c(=O)sc3ccccc32)nnc1SCC(=O)NC1CCCC1`, for which the growth inhibition in experiment [1] is -9.37%; in experiment [2], -5.96%. Further, in experiment [3], the viability increase was -1.04%. In addition, the viability in experiment [4] is 102%; in experiment [5] it was 103%. Besides, the inhibition in experiment [6] is 0%. Also, in experiment [7], the RAM network inhibition was 3.56%.

As for `Cc1cc(C)nc(SCC(=O)NCc2ccco2)n1`, the growth inhibition is 3.65% in experiment [1] and 6.47% in experiment [2]. Besides, the viability increase in experiment [3] was -5.58%. In addition, the viability in experiment [4] is 70.6%; in experiment [5], 78.4%. In addition, the inhibition in experiment [6] is -0.38%. Besides, the RAM network inhibition in experiment [7] is 2.1%.

For `C=C(C)CSc1nnc(-c2ccc(OC)c(OC)c2)n1N`, the growth inhibition was 11.8% in experiment [1] and 7.34% in experiment [2]. Besides, in experiment [3], the viability increase is -0.31%. Moreover, the viability in experiment [4] is 96%; in experiment [5] it was 99.2%. In experiment [6], the inhibition is -0.36%. In addition, the RAM network inhibition in experiment [7] was 3.74%.

For the compound `COc1ccc(C2C(C(=O)Nc3cccnc3)=C(C)Nc3nc(-c4ccco4)nn32)cc1` (stereo unspecified), the growth inhibition in experiment [1] is 4.86%; in experiment [2] it was -9.13%. The viability increase in experiment [3] was -1.69%. Further, the results for the viability in experiment [4] and in experiment [5] were 108% and 104%, respectively. The inhibition in experiment [6] is 0.55%. The RAM network inhibition in experiment [7] was 2.07%.

In the case of `Cc1c(C(=O)NCc2cccnc2)oc2ccccc12`, the growth inhibition in experiment [1] is -3.83%; in experiment [2] it was -5.65%. The viability increase in experiment [3] was -3.9%. The viability in experiment [4] was 99.2%; in experiment [5], 87%. For the same compound, in experiment [6], the inhibition was 1.27%. Further, the RAM network inhibition in experiment [7] was 1.07%.

On to `CC1=C(NCCc2ccccc2)CCC1=O`, for which the growth inhibition in experiment [1] was 1.6%; in experiment [2], -14.4%. Further, the viability increase in experiment [3] is -2.97%. Besides, the viability in experiment [4] is 92%; in experiment [5], 86.2%. For the same compound, the inhibition in experiment [6] is 1.74%. For the same compound, the RAM network inhibition in experiment [7] was 2.7%.

As for `Cc1cccc(NC(=O)c2cccnc2)c1`, the growth inhibition was -3.06% in experiment [1] and 4.14% in experiment [2]. Also, the viability increase in experiment [3] was 1.56%. For the same compound, the viability in experiment [4] was 97.2%; in experiment [5] it was 96.5%. Besides, the inhibition in experiment [6] was 0.405%. Besides, in experiment [7], the RAM network inhibition is 5.69%.

With `COC(=O)c1cn(C(C)C(=O)NCc2ccco2)c2ccccc12` (stereo unspecified), the growth inhibition was -16.9% in experiment [1] and -23.6% in experiment [2]. The viability increase in experiment [3] was -0.53%. Moreover, the viability in experiment [4] and in experiment [5] was 102% in each case. The inhibition in experiment [6] is 1.68%. In experiment [7], the RAM network inhibition was 2.95%.

`O=C(NCc1ccco1)c1cnccn1`: the growth inhibition in experiment [1] is 3.99%; in experiment [2] it was 5.22%. Besides, in experiment [3], the viability increase is -2.25%. Moreover, the viability in experiment [4] was 98.7%; in experiment [5] it was 101%. The inhibition in experiment [6] is 2.81%. For the same compound, the RAM network inhibition in experiment [7] was -0.25%.

For `COc1cccc2c(=O)n(CC(=O)NC3CCCC3)ccc12`, the growth inhibition in experiment [1] was -19.3%; in experiment [2], -5.62%. In experiment [3], the viability increase was -1.22%. In addition, the viability in experiment [4] was 99.1%; in experiment [5] it was 94%. Further, the inhibition in experiment [6] is -0.215%. Moreover, in experiment [7], the RAM network inhibition is 3.83%.

On to `Cn1c(=O)oc2cc(S(=O)(=O)N3CCC(N4CCCCC4)CC3)ccc21`, for which the growth inhibition in experiment [1] was -15.8%; in experiment [2], -13.1%. For the same compound, the viability increase in experiment [3] is -1.67%. The viability in experiment [4] was 98.7%; in experiment [5], 93%. The inhibition in experiment [6] is -0.02%. Besides, in experiment [7], the RAM network inhibition is 1.06%.

Source of the values: PubChem BioAssay.
